In ChEMBL document CHEMBL2021901, “Antibacterial acylphloroglucinols from Hypericum olympicum” (2012):
Converted amounts (≈) assume the structure as drawn.

Key:
Staphylococcus aureus [1] = assay: Antibacterial activity against Staphylococcus aureus SA-1199B overexpressing NorA MDR efflux pump after 24 hrs; assay type: functional
Outline: (§1)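 Strains grown on nutrient agar for 24 h at 37 °C before testing. Broth microdilution MIC used an inoculum of 5 × 10⁵ CFU, prepared in normal saline (9 g/L) against a 0.5 McFarland standard. Plates were incubated at 37 °C, then MTT (5 mg/mL methanolic stock) was added for 20 min. Growth was scored by colour change.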

Staphylococcus aureus [2] = assay: Antibacterial activity against Staphylococcus aureus XU212 overexpressing TetK tetracycline efflux pump after 24 hrs; assay type: functional; conditions: XU212, 24 h; outline: as §1
Staphylococcus aureus [3] = assay: Antibacterial activity against Staphylococcus aureus RN4220 overexpressing MsrA macrolide efflux protein after 24 hrs; assay type: functional; conditions: RN4220, 24 h; outline: as §1
Staphylococcus aureus [4] = assay: Antibacterial activity against Staphylococcus aureus ATCC 25923 after 24 hrs; assay type: functional; conditions: ATCC 25923, 24 h; outline: as §1
Staphylococcus aureus [5] = assay: Antibacterial activity against Staphylococcus aureus EMRSA-15 after 24 hrs; assay type: functional; conditions: EMRSA-15, 24 h; outline: as §1
Staphylococcus aureus [6] = assay: Antibacterial activity against Staphylococcus aureus EMRSA-16 after 24 hrs; assay type: functional; conditions: EMRSA-16, 24 h; outline: as §1
[7] = system: Mycolicibacterium smegmatis; assay: Antimycobacterial activity against Mycobacterium smegmatis ATCC 14468 after 72 hrs by MTT assay; assay type: functional; conditions: ATCC 14468, 72 h
Outline: (§2)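 Mycobacteria were grown on Columbia agar with 7% defibrinated horse blood, subcultured, and incubated 72 h at 37 °C before the assay. Broth microdilution MIC used an inoculum of 5 × 10⁵ CFU in normal saline, set against a 0.5 McFarland standard. Plates were incubated at 37 °C, then MTT (5 mg/mL methanolic stock) was added for 20 min. Growth was read by colour change.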

[8] = system: Mycolicibacterium fortuitum; assay: Antimycobacterial activity against Mycobacterium fortuitum ATCC 6841 after 72 hrs by MTT assay; assay type: functional; conditions: ATCC 6841, 72 h
Outline: (§3)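 Mycobacterium strains were subcultured on Columbia agar with 7% defibrinated horse blood at 37 °C for 72 h before assay. The inoculum was 5 × 10⁵ CFU in normal saline (9 g/L), set against a 0.5 McFarland standard. Microtiter plates were incubated at 37 °C. MIC was read after adding MTT (5 mg/mL methanolic stock) for 20 min, with growth shown by colour change.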

[9] = system: Mycolicibacterium smegmatis; assay: Antimycobacterial activity against Mycobacterium smegmatis MC2 2700 expressing Mycobacterium tuberculosis fatty acid synthase 1 gene after 72 hrs by MTT assay; assay type: functional; conditions: MC2 2700, 72 h; outline: as §2
Mycolicibacterium phlei = assay: Antimycobacterial activity against Mycobacterium phlei ATCC 11758 after 72 hrs by MTT assay; assay type: functional; conditions: ATCC 11758, 72 h; outline: as §3
Pseudomonas aeruginosa [10] = assay: […] activity against Pseudomonas aeruginosa K1119 after 24 hrs; assay type: functional; conditions: K1119, 24 h; outline: as §1
Pseudomonas aeruginosa [11] = assay: […] activity against Pseudomonas aeruginosa K767 after 24 hrs; assay type: functional; conditions: K767, 24 h; outline: as §1
Salmonella typhimurium [12] = assay: […] activity against Salmonella enterica serovar Typhimurium L354 after 24 hrs; assay type: functional, Salmonella enterica subsp. enterica serovar Typhimurium; conditions: L354, 24 h
Outline: (§4)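 The microdilution inoculum was 5 × 10⁵ CFU in normal saline (9 g/L), matched to a 0.5 McFarland standard. Plates were incubated at 37 °C. MTT (5 mg/mL methanolic stock) was added for 20 min, and colour change indicated growth for the MIC readout.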

Salmonella typhimurium [13] = assay: […] activity against Salmonella enterica serovar Typhimurium L10 after 24 hrs; assay type: functional, Salmonella enterica subsp. enterica serovar Typhimurium; conditions: L10, 24 h; outline: as §4

## C=C(C)C(CC/C(C)=C/COc1cc(O)cc(O)c1C(=O)C(C)CC)OO (stereo unspecified) [OLYMPICIN D]
Staphylococcus aureus [1]
  MIC: 64 µg/mL
Staphylococcus aureus [2]
  MIC: 64 µg/mL
Staphylococcus aureus [3]
  MIC: 64 µg/mL
Staphylococcus aureus [4]
  MIC: 64 µg/mL
Staphylococcus aureus [5]
  MIC: 64 µg/mL
Staphylococcus aureus [6]
  MIC: 64 µg/mL

## Cc1onc(-c2ccccc2)c1C(=O)N[C@@H]1C(=O)N2[C@@H]1SC(C)(C)[C@@H]2C(=O)O [OXACILLIN]
Staphylococcus aureus [5]
  MIC: 79 µM
Staphylococcus aureus [6]
  MIC: 1280 µM

## CC[C@H](C)C(=O)c1c(O)cc(O)cc1OC/C=C(\C)CCC=C(C)C [OLYMPICIN A]
Staphylococcus aureus [1]
  MIC: 2.9 µM
Staphylococcus aureus [2]
  MIC: 2.9 µM
Staphylococcus aureus [3]
  MIC: 2.9 µM
Staphylococcus aureus [4]
  MIC: 2.9 µM
Staphylococcus aureus [5]
  MIC: 1.45 µM
Staphylococcus aureus [6]
  MIC: 2.9 µM
[7]
  MIC: 11.6 µM (≈ 4.02 µg/mL)
[8]
  MIC: 23.2 µM (≈ 8.04 µg/mL)
[9]
  MIC: 11.6 µM (≈ 4.02 µg/mL)
Mycolicibacterium phlei
  MIC: 11.6 µM (≈ 4.02 µg/mL)
Pseudomonas aeruginosa [10]
  MIC: > 1000 µM
Pseudomonas aeruginosa [11]
  MIC: > 1000 µM
Salmonella typhimurium [12]
  MIC: > 1000 µM
Salmonella typhimurium [13]
  MIC: > 1000 µM

## CC[C@H](C)C(=O)c1c(O)cc(O)cc1OC/C=C(\C)C/C=C/C(C)(C)O [OLYMPICIN B]
Staphylococcus aureus [1]
  MIC: 64 µg/mL
Staphylococcus aureus [2]
  MIC: 64 µg/mL
Staphylococcus aureus [3]
  MIC: 64 µg/mL
Staphylococcus aureus [4]
  MIC: 64 µg/mL
Staphylococcus aureus [5]
  MIC: 64 µg/mL
Staphylococcus aureus [6]
  MIC: 64 µg/mL

## C=C(C)C(O)CC/C(C)=C/COc1cc(O)cc(O)c1C(=O)C(C)CC (stereo unspecified) [OLYMPICIN C]
Staphylococcus aureus [1]
  MIC: 64 µg/mL
Staphylococcus aureus [2]
  MIC: 64 µg/mL
Staphylococcus aureus [3]
  MIC: 64 µg/mL
Staphylococcus aureus [4]
  MIC: 64 µg/mL
Staphylococcus aureus [5]
  MIC: 64 µg/mL
Staphylococcus aureus [6]
  MIC: 64 µg/mL

## NNC(=O)c1ccncc1 [ISONIAZID]
[7]
  MIC: 14.6 µM (≈ 2 µg/mL)
[8]
  MIC: 29.2 µM (≈ 4 µg/mL)
[9]
  MIC: 14.6 µM (≈ 2 µg/mL)
Mycolicibacterium phlei
  MIC: 14.6 µM (≈ 2 µg/mL)

## CC[C@@H](CO)NCCN[C@@H](CC)CO [ETHAMBUTOL]
[7]
  MIC: 2.4 µM (≈ 0.49 µg/mL)
[8]
  MIC: 2.4 µM (≈ 0.49 µg/mL)
[9]
  MIC: 2.4 µM (≈ 0.49 µg/mL)
Mycolicibacterium phlei
  MIC: 2.4 µM (≈ 0.49 µg/mL)

## CCC(C)C(=O)c1c(O)cc(O)cc1OC/C=C(\C)CCC1OC1(C)C (stereo unspecified) [OLYMPICIN E]
Staphylococcus aureus [1]
  MIC: 64 µg/mL
Staphylococcus aureus [2]
  MIC: 64 µg/mL
Staphylococcus aureus [3]
  MIC: 64 µg/mL
Staphylococcus aureus [4]
  MIC: 64 µg/mL
Staphylococcus aureus [5]
  MIC: 64 µg/mL
Staphylococcus aureus [6]
  MIC: 64 µg/mL

## CCn1cc(C(=O)O)c(=O)c2cc(F)c(N3CCNCC3)cc21 [NORFLOXACIN]
Staphylococcus aureus [1]
  MIC: 100 µM
Staphylococcus aureus [4]
  MIC: 3.1 µM
Pseudomonas aeruginosa [10]
  MIC: 6.2 µM (≈ 1.98 µg/mL)
Pseudomonas aeruginosa [11]
  MIC: 6.2 µM (≈ 1.98 µg/mL)

## CC[C@H]1OC(=O)[C@H](C)[C@@H](O[C@H]2C[C@@](C)(OC)[C@@H](O)[C@H](C)O2)[C@H](C)[C@@H](O[C@@H]2O[C@H](C)C[C@H](N(C)C)[C@H]2O)[C@](C)(O)C[C@@H](C)C(=O)[C@H](C)[C@@H](O)[C@]1(C)O [ERYTHROMYCIN]
Staphylococcus aureus [3]
  MIC: 349 µM

## CN(C)[C@@H]1C(O)=C(C(N)=O)C(=O)[C@@]2(O)C(O)=C3C(=O)c4c(O)cccc4[C@@](C)(O)[C@H]3C[C@@H]12 [TETRACYCLINE]
Staphylococcus aureus [2]
  MIC: 288 µM
Salmonella typhimurium [12]
  MIC: 2.3 µM (≈ 1.02 µg/mL)
Salmonella typhimurium [13]
  MIC: 2.3 µM (≈ 1.02 µg/mL)
